Calls of active or inactive are those of the source.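 The calls were made as follows, unless noted: active = a full or partial loss of lipid-probe fluorescence in the fish gall bladder, intestine or both, judged by eye; inactive = no fluorescence loss, or compound toxic to the fish.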
Experiments:
[1] = inhibitors of TNFa-induced NFkB p65 translocation, primary screen, imaging, HUVEC, MLSMR starter and 10KST1 sets (AID 438;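 active = inhibition above 20% together with a positive visual image hit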;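 also: compound added about 3h40 before a 20 min TNFalpha stimulation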;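 as to inhibition: signal is the nuclear over cytoplasmic p65 intensity ratio per well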); conditions: HUVEC TNFa-induced p65 nuclear translocation; cell count: measured here: nuclei count (cytotoxicity indicator), at 2.08 µM; inhibition: at 2 µM, stronger effect = higher value, 0% TNFa-plus-vehicle, 100% no-TNFa wells
[2] = inhibitors of E-selectin induction by TNFa, primary screen, imaging, HUVEC, immunofluorescence, MLSMR starter and 10KST1 sets (AID 487;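 active = visually confirmed hit in the image check and inhibition above 20%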;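 as to inhibition: signal is fraction of cell area covered by stained E-selectin grains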;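 as to nuclei count: 100% = median nuclei count of all wells on the same plate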); conditions: HUVEC TNFalpha-induced E-selectin immunofluorescence imaging, at 2 µM; inhibition: stronger effect = higher value; nuclei count: measured here: cell number, toxicity
[3] = DUSP6 inhibitors restoring Erk phosphorylation by chemical complementation, primary imaging in DUSP6-transfected HeLa (AID 609;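 active = compounds giving at least 50% inhibition in the cell-based MKP-3 phosphatase rescue imaging test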;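 as to inhibition: phospho-Erk level distribution per well compared with pooled transfected vehicle control wells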); conditions: HeLa MKP-3 transfected, phospho-Erk imaging KS statistic, at 10 µM, cells stimulated with TPA for 15 min
[4] = target: Dual specificity protein phosphatase 6 (Homo sapiens) (UniProt Q16828); assay: as above; conditions: HeLa MKP-3 transfected, phospho-Erk imaging KS statistic; at 10 µM; stronger effect = higher value; cells stimulated with TPA for 15 min
[5] = target: Voltage-gated potassium channel subunit beta-2 (Rattus norvegicus) (UniProt P62483); assay: KvBeta enzyme negative modulators, primary screen, biochemical, NADPH fluorescence (AID 622;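 active = fluorescence slope higher than the sample average by over 3 SD, cut at about -0.22 in these data, passing the limit was not always enough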;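 also: slope of raw intensity against log time taken from 70 to 1610 s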); conditions: recombinant KvBeta, 4-cyanobenzaldehyde reduction, at 10 µM, stronger effect = higher value
[6] = target: Voltage-gated potassium channel subunit beta-2 (Rattus norvegicus) (UniProt P62483); assay: KvBeta positive modulators, primary screen, biochemical, NADPH fluorescence (AID 623;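 active = NADPH fluorescence slope more negative than the mean of all samples by about 3 SD, 99.7% confidence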;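 also: fluorescence intensity change per second fitted from 20 to 320 s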); conditions: Recombinant KvBeta, NADPH fluorescence decrease slope, 10 min; at 10 µM; stronger effect = lower value
[7] = target: Alpha-2C adrenergic receptor (Homo sapiens) (UniProt P18825); assay: modulators of alpha2C/GIRK thallium flux, primary screen, cell-based, HEK293 alpha2C/GIRK1/2 (AID 624;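 active = fluorescence slope after compound addition differing from the mean of all screened samples at 99.7% confidence, in either direction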;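 also: slope of fluorescence ratio to pre-addition baseline per second over 15 to 24 s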); conditions: thallium flux BTC fluorescence, at 10 µM, actives lie on both sides
[8] = inhibitors of larval lipid processing in zebrafish, primary screen, whole organism, PED6 fluorescence, gall bladder and intestine (AID 686); conditions: Zebrafish larvae PED6 lipid processing, fluorescence scoring; screened at 20 µM (by protocol);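 also: larvae 5 to 7 days old with five fish per well; signal comes from phospholipase A2 cleavage of quenched PED6 carried via bile; overnight exposure to compound and PED6 before scoring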
Summary of the method: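 Also added: quenched phospholipase substrate PED6, 100 nM final, ingested by larvae; System: zebrafish larvae, 5-7 d; Quantity: 5 larvae per well; Compound: 20 µM single dose; Schedule: overnight compound and PED6 incubation; Read-out: visual per-well fluorescence inhibition score; Measured by: By-eye fluorescence microscopy; Medium: E3.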

[9] = inhibitors of Chlamydomonas gravitaxis, primary screen, whole organism, Chlamydomonas reinhardtii, WT vs cilia-less mutant, absorbance, 96-well (AID 463189;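 active = inhibition at or above 50% relative to wild type and mutant plate controls; inactive = inhibition below 50%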;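 also: 0% = wild type cc124 cells in DMSO and 100% = ciliumless bld1 mutant cells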); conditions: OD600 absorbance, 2 days, at 10 µM, stronger effect = higher value
[10] = measured here: cell density z-score
[11] = measured here: nuclear c-Myc green intensity z-score
[12] = measured here: nuclear pErk red intensity z-score, stronger effect = higher value

Chain of Dual specificity protein phosphatase 6 (Homo sapiens) (Q16828 whole entry, looked up): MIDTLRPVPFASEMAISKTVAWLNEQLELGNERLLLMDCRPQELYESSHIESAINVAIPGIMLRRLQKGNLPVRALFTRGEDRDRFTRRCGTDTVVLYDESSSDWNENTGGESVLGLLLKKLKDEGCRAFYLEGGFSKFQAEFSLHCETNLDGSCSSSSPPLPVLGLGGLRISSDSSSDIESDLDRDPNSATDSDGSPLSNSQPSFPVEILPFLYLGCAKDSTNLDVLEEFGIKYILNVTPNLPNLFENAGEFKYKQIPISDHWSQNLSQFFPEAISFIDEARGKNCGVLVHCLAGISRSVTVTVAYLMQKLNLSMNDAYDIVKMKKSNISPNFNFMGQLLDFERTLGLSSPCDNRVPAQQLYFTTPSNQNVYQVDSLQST
Chain of Voltage-gated potassium channel subunit beta-2 (Rattus norvegicus) (P62483 whole entry, looked up): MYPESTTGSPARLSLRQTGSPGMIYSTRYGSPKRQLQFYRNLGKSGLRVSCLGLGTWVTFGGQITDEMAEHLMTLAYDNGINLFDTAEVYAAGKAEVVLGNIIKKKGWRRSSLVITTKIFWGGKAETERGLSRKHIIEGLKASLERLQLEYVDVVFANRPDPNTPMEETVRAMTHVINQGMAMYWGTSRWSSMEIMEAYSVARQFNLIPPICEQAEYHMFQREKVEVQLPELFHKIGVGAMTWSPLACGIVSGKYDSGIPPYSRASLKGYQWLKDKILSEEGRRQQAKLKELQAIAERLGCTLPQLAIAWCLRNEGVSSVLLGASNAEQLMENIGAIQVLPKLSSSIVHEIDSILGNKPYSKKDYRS
Chain of Alpha-2C adrenergic receptor (Homo sapiens) (P18825 whole entry, looked up): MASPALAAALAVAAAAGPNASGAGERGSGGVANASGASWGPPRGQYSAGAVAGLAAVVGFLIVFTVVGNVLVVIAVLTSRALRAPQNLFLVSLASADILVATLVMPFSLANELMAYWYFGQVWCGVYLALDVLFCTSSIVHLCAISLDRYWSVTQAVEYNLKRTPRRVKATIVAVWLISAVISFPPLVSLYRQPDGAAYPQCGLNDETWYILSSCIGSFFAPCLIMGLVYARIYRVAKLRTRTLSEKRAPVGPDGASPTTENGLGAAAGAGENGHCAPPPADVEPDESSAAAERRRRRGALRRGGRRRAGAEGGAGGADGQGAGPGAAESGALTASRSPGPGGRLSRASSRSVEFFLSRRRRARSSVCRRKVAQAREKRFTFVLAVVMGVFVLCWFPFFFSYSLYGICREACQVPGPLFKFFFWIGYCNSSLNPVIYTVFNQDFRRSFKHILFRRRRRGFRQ

Question: With COn1c(=S)[nH]c2ccccc2c1=O as the molecule, how does the cell count [1] read?
Answer: 454

Question: And the inhibition [1]?
Answer: 0.3% (inactive)

Question: And the inhibition [2]?
Answer: -12.8% (inactive)

Question: And the nuclei count [2]?
Answer: 98.1%

Question: And the z-score [3, 10]?
Answer: -1.19

Question: And the z-score [3, 11]?
Answer: 0.293

Question: What about the z-score [3, 12] of the same molecule?
Answer: -0.609

Question: And the inhibition [4]?
Answer: 3.5% (inactive)

Question: And the fluorescence slope [5]?
Answer: -0.496 (inactive)

Question: And the NADPH fluorescence slope [6]?
Answer: -7.7e-06 (inactive)

Question: What about the slope [7] of the same molecule?
Answer: 0.00619 (inactive)

Question: What about the outcome [8] of the same molecule?
Answer: inactive

Question: And the inhibition [9]?
Answer: 1.26% (inactive)

Question: Which cell count [1] does the source give for Cc1ccc(-c2ccc(/C=N/c3ncn[nH]3)o2)cc1Cl here?
Answer: 555

Question: What about the inhibition [1] of the same molecule?
Answer: -7% (inactive)

Question: What about the inhibition [2] of the same molecule?
Answer: 17.3% (inactive)

Question: And the nuclei count [2]?
Answer: 119%

Question: What about the z-score [3, 10] of the same molecule?
Answer: 1.47

Question: And the z-score [3, 11]?
Answer: 1.26

Question: And the z-score [3, 12]?
Answer: 0.207

Question: And the inhibition [4]?
Answer: 4.72% (inactive)

Question: And the fluorescence slope [5]?
Answer: -0.446 (inactive)

Question: What about the NADPH fluorescence slope [6] of the same molecule?
Answer: -1.9e-05 (inactive)

Question: And the slope [7]?
Answer: 0.00689 (inactive)

Question: What about the outcome [8] of the same molecule?
Answer: inactive

Question: What about the inhibition [9] of the same molecule?
Answer: 0.03% (inactive)

Question: With COc1ccc(Nc2cc(C)nc3ccccc23)cc1 as the molecule, how does the cell count [1] read?
Answer: 467

Question: What about the inhibition [1] of the same molecule?
Answer: -5.2% (inactive)

Question: What about the inhibition [2] of the same molecule?
Answer: 36% (inactive)

Question: What about the nuclei count [2] of the same molecule?
Answer: 118%

Question: And the z-score [3, 10]?
Answer: 0.29

Question: What about the z-score [3, 11] of the same molecule?
Answer: 0.934

Question: What about the z-score [3, 12] of the same molecule?
Answer: -1.53

Question: And the inhibition [4]?
Answer: 4.72% (inactive)

Question: What about the fluorescence slope [5] of the same molecule?
Answer: -0.429 (inactive)

Question: What about the NADPH fluorescence slope [6] of the same molecule?
Answer: -2.1e-05 (inactive)

Question: And the slope [7]?
Answer: 0.00465 (inactive)

Question: And the outcome [8]?
Answer: inactive

Question: What about the inhibition [9] of the same molecule?
Answer: 17.6% (inactive)

Question: For CC(C)Cc1nc(N2CCN(C(=O)C(C)C)CC2)c(C#N)c2c1CCC2, which cell count [1] is on record?
Answer: 541

Question: And the inhibition [1]?
Answer: 1% (inactive)

Question: And the inhibition [2]?
Answer: -148% (inactive)

Question: What about the nuclei count [2] of the same molecule?
Answer: 141%

Question: What about the z-score [3, 10] of the same molecule?
Answer: -1.27

Question: And the z-score [3, 11]?
Answer: 0.114

Question: What about the z-score [3, 12] of the same molecule?
Answer: 1.85

Question: And the inhibition [4]?
Answer: -3.5% (inactive)

Question: What about the fluorescence slope [5] of the same molecule?
Answer: -0.499 (inactive)

Question: And the NADPH fluorescence slope [6]?
Answer: -3.3e-05 (inactive)

Question: What about the slope [7] of the same molecule?
Answer: 0.00462 (inactive)

Question: And the outcome [8]?
Answer: inactive

Question: And the inhibition [9]?
Answer: 5.12% (inactive)

Question: For COc1ccc(OC(=O)c2cc3ccccc3o2)cc1, which cell count [1] is on record?
Answer: 610

Question: What about the inhibition [1] of the same molecule?
Answer: -1.1% (inactive)

Question: What about the inhibition [2] of the same molecule?
Answer: 77.3% (active)

Question: And the nuclei count [2]?
Answer: 142%

Question: What about the z-score [3, 10] of the same molecule?
Answer: -0.358

Question: And the z-score [3, 11]?
Answer: -0.13

Question: And the z-score [3, 12]?
Answer: -0.531

Question: And the inhibition [4]?
Answer: -9.66% (inactive)

Question: What about the fluorescence slope [5] of the same molecule?
Answer: -0.377 (inactive)

Question: And the NADPH fluorescence slope [6]?
Answer: -3.8e-05 (inactive)

Question: What about the slope [7] of the same molecule?
Answer: 0.0058 (inactive)

Question: What about the outcome [8] of the same molecule?
Answer: inactive

Question: And the inhibition [9]?
Answer: -0.854% (inactive)

Question: For COc1ccc(C=NCCCN2CCOCC2)cc1, which cell count [1] is on record?
Answer: 638

Question: And the inhibition [1]?
Answer: -9.5% (inactive)

Question: What about the inhibition [2] of the same molecule?
Answer: -363% (inactive)

Question: What about the nuclei count [2] of the same molecule?
Answer: 165%

Question: And the z-score [3, 10]?
Answer: -1.79

Question: What about the z-score [3, 11] of the same molecule?
Answer: -1.02

Question: And the z-score [3, 12]?
Answer: 1.46

Question: And the inhibition [4]?
Answer: -0.159% (inactive)

Question: What about the fluorescence slope [5] of the same molecule?
Answer: -0.486 (inactive)

Question: What about the NADPH fluorescence slope [6] of the same molecule?
Answer: -8.5e-05 (inactive)

Question: And the slope [7]?
Answer: 0.00493 (inactive)

Question: What about the outcome [8] of the same molecule?
Answer: inactive

Question: What about the inhibition [9] of the same molecule?
Answer: -6.33% (inactive)

Question: Which cell count [1] does the source give for CC(=O)Nc1cccc(NC(=O)CSc2nc(C)c(C)c(C)c2C#N)c1 here?
Answer: 546

Question: What about the inhibition [1] of the same molecule?
Answer: -8.2% (inactive)

Question: What about the inhibition [2] of the same molecule?
Answer: 28% (inactive)

Question: What about the nuclei count [2] of the same molecule?
Answer: 174%

Question: And the z-score [3, 10]?
Answer: 0.636

Question: What about the z-score [3, 11] of the same molecule?
Answer: 0.622

Question: What about the z-score [3, 12] of the same molecule?
Answer: -1.1

Question: And the inhibition [4]?
Answer: -4.27% (inactive)

Question: What about the fluorescence slope [5] of the same molecule?
Answer: -0.4 (inactive)

Question: And the NADPH fluorescence slope [6]?
Answer: -9.2e-06 (inactive)

Question: And the slope [7]?
Answer: 0.0055 (inactive)

Question: What about the outcome [8] of the same molecule?
Answer: inactive

Question: And the inhibition [9]?
Answer: -2.25% (inactive)

Question: Which cell count [1] does the source give for COCCCn1c2nc3ccccc3nc2c2c(=O)n(CC3CCCO3)cnc21 (stereo not given) here?
Answer: 561

Question: What about the inhibition [1] of the same molecule?
Answer: -24.2% (inactive)

Question: What about the inhibition [2] of the same molecule?
Answer: -93.6% (inactive)

Question: What about the nuclei count [2] of the same molecule?
Answer: 148%

Question: What about the z-score [3, 10] of the same molecule?
Answer: 0.117

Question: And the z-score [3, 11]?
Answer: -0.113

Question: And the z-score [3, 12]?
Answer: -0.0537

Question: What about the inhibition [4] of the same molecule?
Answer: 2.92% (inactive)

Question: And the fluorescence slope [5]?
Answer: -0.368 (inactive)

Question: And the NADPH fluorescence slope [6]?
Answer: -1.9e-05 (inactive)

Question: What about the slope [7] of the same molecule?
Answer: 0.00353 (inactive)

Question: What about the outcome [8] of the same molecule?
Answer: inactive

Question: What about the inhibition [9] of the same molecule?
Answer: 9.15% (inactive)

Question: With CCN(CC)CCNC(=O)c1ccccc1N as the molecule, how does the cell count [1] read?
Answer: 521

Question: What about the inhibition [1] of the same molecule?
Answer: -17.4% (inactive)

Question: What about the inhibition [2] of the same molecule?
Answer: -314% (inactive)

Question: What about the nuclei count [2] of the same molecule?
Answer: 187%

Question: What about the z-score [3, 10] of the same molecule?
Answer: 0.845

Question: What about the z-score [3, 11] of the same molecule?
Answer: 0.248

Question: What about the z-score [3, 12] of the same molecule?
Answer: 0.636

Question: What about the inhibition [4] of the same molecule?
Answer: -8.95% (inactive)

Question: What about the fluorescence slope [5] of the same molecule?
Answer: -0.463 (inactive)

Question: What about the NADPH fluorescence slope [6] of the same molecule?
Answer: -0.000132 (inactive)

Question: What about the slope [7] of the same molecule?
Answer: 0.00488 (inactive)

Question: What about the outcome [8] of the same molecule?
Answer: inactive

Question: What about the inhibition [9] of the same molecule?
Answer: -5.26% (inactive)

Question: With C=CCNc1nc(-c2ccc(O)c(C(N)=O)c2)cs1 as the molecule, how does the cell count [1] read?
Answer: 651

Question: And the inhibition [1]?
Answer: -7.7% (inactive)

Question: And the inhibition [2]?
Answer: -37.4% (inactive)

Question: What about the nuclei count [2] of the same molecule?
Answer: 154%

Question: And the z-score [3, 10]?
Answer: 1.4

Question: And the z-score [3, 11]?
Answer: -1.92

Question: What about the z-score [3, 12] of the same molecule?
Answer: 0.332

Question: And the inhibition [4]?
Answer: 7.48% (inactive)

Question: And the fluorescence slope [5]?
Answer: -0.465 (inactive)

Question: What about the NADPH fluorescence slope [6] of the same molecule?
Answer: -0.000295 (inactive)

Question: What about the slope [7] of the same molecule?
Answer: 0.00459 (inactive)

Question: And the outcome [8]?
Answer: inactive

Question: And the inhibition [9]?
Answer: 22.9% (inactive)

— PubChem BioAssay
